According to ChEMBL document CHEMBL4190298, “Stereochemistry of a Second Riolozane and Other Diterpenoids from Jatropha dioica” (J Nat Prod, 2017):

Experiments:
[1] = Cytotoxicity against African green monkey Vero cells assessed as reduction in cell viability after 3 days by MTT assay; type: cell-based; settings: chlorocebus sabaeus
Method in brief: (§1)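 Vero cells (ATCC CRL-1586) were grown in advanced DMEM with 2% FBS at 37 °C and 5% CO2 and exposed to compound at 100, 200, 400, 800 or 1600 μM for 3 days. Viability was read by MTT (10 μL of 5 mg/mL stock added). CC50 is the concentration reducing viability by 50% relative to untreated cells, taken as 100%. Triplicate; mean ± SD.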

Human alphaherpesvirus 1 [2] = assay: Antiviral activity against HSV-1 infected in African green monkey Vero cells assessed as inhibition of virus plaque formation after 72 hrs by Giemsa staining based assay; type: functional, organism-based; settings: Human alphaherpesvirus 1, Vero
Method in brief: (§2)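 Vero cells (ATCC CRL-1586) were grown in advanced DMEM with 2% FBS at 37 °C and 5% CO2. Wells of 5×10^5 cells were infected with 100 PFU HSV-1 or HSV-2 for 1 h at 37 °C. The supernatant was then replaced with medium containing 1% DMSO, 0.32% IgG and compound at 80, 160 or 320 μM. After 72 h, cells were MeOH-fixed and Giemsa-stained. Mock and acyclovir controls; triplicate.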

Human alphaherpesvirus 2 [3] = assay: Antiviral activity against HSV-2 infected in African green monkey Vero cells assessed as inhibition of virus plaque formation after 72 hrs by Giemsa staining based assay; type: functional, organism-based; settings: Human alphaherpesvirus 2, Vero; method in brief: as §2
[4] = Selectivity index, ratio of CC50 for African green monkey Vero cells to IC50 for HSV-2 infected in African green monkey Vero cells; type: toxicity; settings: HSV-2 infected Vero cells, read-out: Ratio CC50/IC50
[5] = Selectivity index, ratio of CC50 for African green monkey Vero cells to IC50 for HSV-1 infected in African green monkey Vero cells; type: toxicity; settings: HSV-1 infected Vero cells, read-out: Ratio CC50/IC50
Human alphaherpesvirus 1 [6] = assay: Antiviral activity against HSV-1 infected in African green monkey Vero cells assessed as inhibition of virus plaque formation; type: functional, organism-based; settings: Human alphaherpesvirus 1, Vero; method in brief: as §2
Human alphaherpesvirus 2 [7] = assay: Antiviral activity against HSV-2 infected in African green monkey Vero cells assessed as inhibition of virus plaque formation; type: functional, organism-based; settings: Human alphaherpesvirus 2, Vero; method in brief: as §2
[8] = Cytotoxicity against African green monkey Vero cells; type: cell-based; settings: chlorocebus sabaeus; method in brief: as §1

Compound	CC50 at 72 h [1]	IC50 (Human alphaherpesvirus 1 [2])	IC50 (Human alphaherpesvirus 2 [3])	selectivity ratio [4]	selectivity ratio [5]	IC50 (Human alphaherpesvirus 1 [6])	IC50 (Human alphaherpesvirus 2 [7])	CC50 [8]
C/C1=C/[C@]23O[C@H]2[C@H](C)C[C@@H]3C(=O)[C@]2(C)C(=O)CC(C)(C)[C@H]2CC1=O	> 1520 µM	> 303 µM	> 303 µM	–	–	–	–	–
C[C@@H]1CC2=C(C1)[C@@H]([C@@]1(C)C(=O)C[C@H]3[C@@H](C1=O)C3(C)C)[C@@H](C)C2=O	584 µM	180 µM	172 µM	3.4	3.2	–	–	–
C[C@@H]1CC2=C(C1)[C@@H]([C@@]1(C)C(=O)C[C@H]3[C@@H](C1=O)C3(C)C)[C@H](C)C2=O	–	–	–	5.8	5.8	210 µM	210 µM	1220 µM
Nc1nc2c(ncn2COCCO)c(=O)[nH]1 [ACYCLOVIR]	–	4.75 µM	3.11 µM	–	–	–	–	–
